ChEMBL document CHEMBL1139893, “Triterpene glycosides from the flower petals of sunflower (Helianthus annuus) and their anti-inflammatory activity” (2007)

Columns and labels:
Mus musculus [1] = assay: Antiinflammatory activity in ICR mouse assessed as inhibition of TPA-induced edema per ear applied topically 30 mins before TPA treatment; assay type: functional
Procedure, shortened: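 Female SPF ICR mice. TPA (1.7 nmol, 1 µg) in 20 µL acetone was applied to the right ear only, 10 µL to each of the inner and outer surfaces. Sample or vehicle (CHCl3-MeOH 1:1, 20 µL) was applied topically about 30 min beforehand. Ear thickness was read with a pocket gauge before and 6 h after TPA. ID50 came from probit-graphic interpolation across four dose levels, five mice each.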

Mus musculus [2] = assay: Inhibitory ratio of TPA-induced edema in presence of drug to TPA-induced edema in ICR mouse; assay type: functional
Procedure, shortened: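 Topical sample at 1.0 mg/ear, or CHCl3-MeOH (1:1, 20 µL) vehicle control, given about 30 min before TPA (1.7 nmol in 20 µL acetone) on the right ear of female ICR mice. Ear thickness was gauged before and 6 h after TPA. InhR = [(Edema A − Edema B)/Edema A] × 100. Mean of five mice, Student's t-test.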

Compound | ID50 (Mus musculus [1]) | Ratio (Mus musculus [2])
C[C@@H]1O[C@@H](O[C@H]2[C@H](O[C@H]3CC[C@]4(C)[C@H]5CC=C6[C@@H]7CC(C)(C)CC[C@]7(C(=O)O[C@@H]7OC[C@H](O)[C@H](O)[C@H]7O[C@@H]7O[C@@H](C)[C@H](O[C@@H]8O[C@H](CO)[C@@H](O)[C@H](O)[C@H]8O)[C@@H](O)[C@H]7O)CC[C@@]6(C)[C@]5(C)CC[C@H]4C3(C)C)O[C@H](CO)[C@@H](O[C@@H]3OC[C@@H](O)[C@H](O)[C@H]3O)[C@@H]2O)[C@H](O)[C@H](O)[C@H]1O [HELIANTHOSIDE 1] | 144 nmol | 71%
C[C@@H]1O[C@@H](O[C@@H]2[C@@H](O)[C@H](O[C@H]3CC[C@]4(C)[C@H]5CC=C6[C@@H]7CC(C)(C)CC[C@]7(C(=O)O[C@@H]7OC[C@H](O)[C@H](O)[C@H]7O[C@@H]7O[C@@H](C)[C@H](O[C@@H]8O[C@H](CO)[C@@H](O)[C@H](O)[C@H]8O)[C@@H](O)[C@H]7O)[C@H](O)C[C@@]6(C)[C@]5(C)CC[C@H]4C3(C)C)O[C@H](CO)[C@H]2O[C@@H]2OC[C@@H](O)[C@H](O)[C@H]2O)[C@H](O)[C@H](O)[C@H]1O [HELIANTHOSIDE 2] | 135 nmol | 77%
C[C@@H]1O[C@@H](O[C@H]2[C@H](O[C@H]3CC[C@]4(C)[C@H]5CC=C6[C@@H]7CC(C)(C)CC[C@]7(C(=O)O[C@@H]7O[C@H](CO)[C@@H](O)[C@H](O)[C@H]7O[C@@H]7O[C@@H](C)[C@H](O[C@@H]8O[C@H](CO)[C@@H](O)[C@H](O)[C@H]8O)[C@@H](O)[C@H]7O)[C@H](O)C[C@@]6(C)[C@]5(C)CC[C@H]4C3(C)C)O[C@H](CO)[C@@H](O[C@@H]3OC[C@@H](O)[C@H](O)[C@H]3O)[C@@H]2O)[C@H](O)[C@H](O)[C@H]1O [HELIANTHOSIDE 3] | 156 nmol | 73%
C[C@@H]1O[C@@H](O[C@@H]2[C@@H](O)[C@H](O[C@H]3CC[C@@]4(C)[C@@H](CC[C@]5(C)[C@@H]4CC=C4[C@@H]6CC(C)(C)CC[C@]6(C(=O)O[C@@H]6OC[C@@H](O)[C@H](O)[C@H]6O[C@@H]6O[C@@H](C)[C@H](O[C@@H]7O[C@H](CO)[C@@H](O)[C@H](O)[C@H]7O)[C@@H](O)[C@H]6O)[C@H](O)C[C@]45C)[C@]3(C)CO)O[C@H](CO)[C@H]2O[C@@H]2OC[C@@H](O)[C@H](O)[C@H]2O)[C@H](O)[C@H](O)[C@H]1O [HELIANTHOSIDE 4] | 262 nmol | 75%
C[C@@H]1O[C@@H](O[C@@H]2[C@@H](O)[C@H](O[C@H]3CC[C@]4(C)[C@H]5CC=C6[C@@H]7CC(C)(C)CC[C@]7(C(=O)O[C@@H]7O[C@H](CO)[C@@H](O)[C@H](O)[C@H]7O[C@@H]7O[C@@H](C)[C@H](O)[C@@H](O)[C@H]7O)[C@H](O)C[C@@]6(C)[C@]5(C)CC[C@H]4C3(C)C)O[C@H](CO)[C@H]2O[C@@H]2OC[C@@H](O)[C@H](O)[C@H]2O)[C@H](O)[C@H](O)[C@H]1O [HELIANTHOSIDE 5] | 155 nmol | 63%
C[C@@H]1O[C@@H](O[C@H]2CC[C@]3(C)[C@H]4CC=C5[C@@H]6CC(C)(C)CC[C@]6(C(=O)OC6OC[C@@H](O)[C@@H](O)[C@@H]6O[C@@H]6O[C@@H](C)[C@H](O[C@@H]7O[C@H](CO)[C@@H](O)[C@H](O)[C@H]7O)[C@@H](O)[C@H]6O)[C@H](O)C[C@@]5(C)[C@]4(C)CC[C@H]3C2(C)C)[C@H](O)[C@H](O)[C@H]1OC1OC[C@@H](O)[C@H](O)[C@H]1O (stereo partly specified) [HELIANTHOSIDE B] | 65 nmol | 80%
C[C@]12CCC(=O)C=C1CC[C@@H]1[C@@H]2[C@@H](O)C[C@@]2(C)[C@H]1CC[C@]2(O)C(=O)CO [HYDROCORTISONE] | 83 nmol | 99%
COc1ccc2c(c1)c(CC(=O)O)c(C)n2C(=O)c1ccc(Cl)cc1 [INDOMETHACIN] | 838 nmol | 96%
